Usually MIC stands for the lowest concentration found to suppress growth. One may read the inhibition as the change of the read-out against control, counted positive when it falls. One may read the IC50 as the midpoint of a concentration-inhibition curve.

Structures are written as SMILES. In brackets after ≈: the same amount, converted by molar mass. Activity calls are given as the source filed them. No cut-off for these calls is given here.

The values that follow come from ChEMBL document CHEMBL2417515, “Microwave assisted synthesis of some hybrid molecules derived from norfloxacin and investigation of their biological activities” (Eur J Med Chem, 2013).

The test system of one assay is Saccharomyces cerevisiae. Kind of assay: Antimicrobial activity against Saccharomyces cerevisiae RSKK 251 after 18 to 24 hrs by double microdilution method. The class given is functional. For orientation: Dilution methods test growth across graded concentrations, often in twofold steps.
The test system of a further assay is Enterococcus faecalis. Kind of assay: Antimicrobial activity against Enterococcus faecalis ATCC 29212 after 18 to 24 hrs by double microdilution method. In kind it is functional. A digest of the protocol:
(§1)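 Twofold broth microdilution in Mueller-Hinton broth, pH 7.3. Compounds come from 20.000 µg/mL stocks in hexane. […] Ampicillin serves as reference drug and DMSO diluted 1:10 as solvent control.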

The next assay deals with Staphylococcus aureus. Kind of assay: Antimicrobial activity against Staphylococcus aureus ATCC 25923 after 18 to 24 hrs by double microdilution method. In kind it is functional. A digest of the protocol:
as §1

For a further assay, the system named is Candida albicans. Kind of assay: Antimicrobial activity against Candida albicans ATCC 60193 after 18 to 24 hrs by double microdilution method. In kind it is functional.
The test system of assay [1] is Yersinia pseudotuberculosis. Kind of assay: Antimicrobial activity against Yersinia pseudotuberculosis ATCC 911 after 18 to 24 hrs by double microdilution method. In kind it is functional. A digest of the protocol: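 Double broth microdilution MIC (µg/mL). Mueller-Hinton broth pH 7.3; plates incubated 18–24 h at 35 °C. Compounds dissolved in […] as 20.000 µg/mL stock. Ampicillin as reference antibacterial; DMSO diluted 1:10 as solvent control.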

For a further assay, the system named is Bacillus cereus. Kind of assay: Antimicrobial activity against Bacillus cereus 702 Roma after 18 to 24 hrs by double microdilution method. In kind it is functional. A digest of the protocol: as §1
Assay [2] has as its system Mycolicibacterium smegmatis. Kind of assay: Antimicrobial activity against Mycobacterium smegmatis ATCC 607 after 48 to 72 hrs by double microdilution method. In kind it is functional.
A further assay concerns Pseudomonas aeruginosa. Kind of assay: Antimicrobial activity against Pseudomonas aeruginosa ATCC 43288 after 18 to 24 hrs by double microdilution method. The class given is functional. A digest of the protocol:
as §1

Assay [3] deals with Urease (Canavalia ensiformis) (UniProt P07374). Kind of assay: Inhibition of Jack bean urease using urea as substrate assessed as production of ammonia at 100 ug/ml after 15 mins. A digest of the protocol:
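Jack bean urease with buffer (100 mM urea, 0.01 M K2HPO4, 1 mM EDTA, 0.01 M LiCl, pH 8.2) and compound, 15 min at room temperature. Ammonia read by indophenol method (phenol/nitroprusside plus NaOH/NaOCl), A625 after 20 min. % inhibition = 100 − (OD test/OD control)×100. Thiourea as standard; triplicates.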

In a further assay the target is Urease (Canavalia ensiformis, UniProt P07374). Kind of assay: Inhibition of Jack bean urease using urea as substrate assessed as production of ammonia after 15 mins. A digest of the protocol: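 Jack bean urease in buffer (100 mM urea, 0.01 M K2HPO4, 1 mM EDTA, 0.01 M LiCl, pH 8.2) incubated with compound 15 min at room temperature. Ammonia read by indophenol method (phenol/nitroprusside plus NaOH/NaOCl), absorbance 625 nm after 20 min. % inhibition = 100 − (OD test/OD control)×100. IC50 from serial concentrations (250 to 0.114 µg/mL), triplicate; thiourea standard.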
Chain of Urease (P07374 whole entry): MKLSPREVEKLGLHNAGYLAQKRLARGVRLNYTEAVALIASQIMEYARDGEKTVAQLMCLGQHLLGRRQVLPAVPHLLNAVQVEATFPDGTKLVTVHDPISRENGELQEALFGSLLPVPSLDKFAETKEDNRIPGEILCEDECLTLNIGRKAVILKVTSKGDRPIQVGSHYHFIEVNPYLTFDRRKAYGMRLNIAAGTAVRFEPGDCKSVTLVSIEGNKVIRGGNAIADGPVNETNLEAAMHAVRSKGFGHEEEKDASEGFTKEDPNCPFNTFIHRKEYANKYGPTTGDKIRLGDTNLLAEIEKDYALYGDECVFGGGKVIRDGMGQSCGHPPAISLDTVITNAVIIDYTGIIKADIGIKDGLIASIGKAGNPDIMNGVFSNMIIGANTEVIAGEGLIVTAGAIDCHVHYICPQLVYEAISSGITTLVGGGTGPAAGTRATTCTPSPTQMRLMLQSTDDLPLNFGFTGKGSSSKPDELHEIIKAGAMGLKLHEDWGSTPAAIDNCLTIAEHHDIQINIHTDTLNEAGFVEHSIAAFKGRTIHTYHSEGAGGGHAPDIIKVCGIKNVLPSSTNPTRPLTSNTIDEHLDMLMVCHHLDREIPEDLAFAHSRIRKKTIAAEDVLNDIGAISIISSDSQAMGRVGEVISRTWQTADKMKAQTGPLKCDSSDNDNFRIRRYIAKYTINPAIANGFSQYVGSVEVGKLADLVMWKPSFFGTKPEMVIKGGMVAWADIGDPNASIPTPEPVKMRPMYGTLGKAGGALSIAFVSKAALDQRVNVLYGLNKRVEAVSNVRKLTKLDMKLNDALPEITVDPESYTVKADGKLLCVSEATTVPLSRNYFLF

Chain of Urease (Canavalia ensiformis) (P07374 whole entry, looked up): as the sequence (P07374 whole entry) above

Turning to `CCN1CC(=O)S/C1=N\c1ccc(N2CCN(c3cc4c(cc3F)c(=O)c(C(=O)O)cn4CC)CC2)c(F)c1`, the MIC in the assay on Saccharomyces cerevisiae, against Enterococcus faecalis, against Staphylococcus aureus, in the assay on Candida albicans and with Bacillus cereus was 250 µg/mL (≈ 450 µM) throughout. In addition, the MIC result (in assay [1]; in [2]; in the assay with Pseudomonas aeruginosa) was “inactive” each time.

On to `CCn1cc(C(=O)O)c(=O)c2cc(F)c(N3CCN(C(=O)CCl)CC3)cc21`, for which the MIC entry with Saccharomyces cerevisiae and in the assay on Candida albicans was “inactive” each time. For the same compound, the minimum inhibitory concentration (MIC) in the assay with Enterococcus faecalis was 0.21 µg/mL (≈ 0.531 µM); with Staphylococcus aureus, 0.21 µg/mL (≈ 0.531 µM); in [1], 1.7 µg/mL (≈ 4.29 µM); against Bacillus cereus, 0.21 µg/mL (≈ 0.531 µM); in assay [2], 0.42 µg/mL (≈ 1.06 µM); with Pseudomonas aeruginosa it was 15.6 µg/mL (≈ 39.4 µM).

Turning to `CCn1cc(C(=O)O)c(=O)c2cc(F)c(N3CCN(c4ccc(/N=c5\sc(-c6ccc(Cl)cc6)cn5Cc5ccccc5)cc4F)CC3)cc21`, the MIC against Saccharomyces cerevisiae, in the assay with Enterococcus faecalis and in the assay on Candida albicans was 250 µg/mL (≈ 351 µM) each time. Also, the MIC entry (in the assay on Staphylococcus aureus; in [1]; with Bacillus cereus; in assay [2]; in the assay on Pseudomonas aeruginosa) was “inactive” in each case.

On to `CCn1cc(C(=O)O)c(=O)c2cc(F)c(N3CCN(c4ccc(N)cc4F)CC3)cc21`, for which the MIC result in the assay with Saccharomyces cerevisiae and in the assay with Candida albicans was “inactive” each time. The MIC with Enterococcus faecalis is below 1.9 µg/mL; against Staphylococcus aureus, below 1.9 µg/mL; in [1] it was below 1.9 µg/mL; in the assay with Bacillus cereus it was below 1.9 µg/mL; in assay [2], 1.95 µg/mL (≈ 4.55 µM); with Pseudomonas aeruginosa it was 7.81 µg/mL (≈ 18.2 µM).

Regarding `CCn1cc(C(=O)O)c(=O)c2cc(F)c(N3CCN(c4ccc(NC(=O)NCc5ccccc5)cc4F)CC3)cc21`, the MIC is 250 µg/mL (≈ 445 µM) against Saccharomyces cerevisiae; 500 µg/mL (≈ 890 µM) in the assay on Enterococcus faecalis; 500 µg/mL (≈ 890 µM) in the assay with Staphylococcus aureus; 500 µg/mL (≈ 890 µM) in the assay on Candida albicans; 500 µg/mL (≈ 890 µM) in the assay on Bacillus cereus. The MIC result (in assay [1]; in assay [2]; with Pseudomonas aeruginosa) was “inactive” in each case.

Consider `COc1ccccc1N1CCN(CC(=O)N/N=C\c2ccccc2O)CC1`, for which the MIC with Saccharomyces cerevisiae turned out to be 62.5 µg/mL (≈ 170 µM); against Enterococcus faecalis it was 15.6 µg/mL (≈ 42.3 µM); against Staphylococcus aureus, 31.3 µg/mL (≈ 85 µM); against Candida albicans, 250 µg/mL (≈ 679 µM); in [1], 31.3 µg/mL (≈ 85 µM); against Bacillus cereus it was 31.3 µg/mL (≈ 85 µM). The minimum inhibitory concentration (MIC) in assay [2] was 31.3 µg/mL (≈ 85 µM); with Pseudomonas aeruginosa, 62.5 µg/mL (≈ 170 µM).

The compound `CN[C@@H]1[C@H](O[C@H]2[C@H](O[C@H]3[C@H](O)[C@@H](O)[C@H](N=C(N)N)[C@@H](O)[C@@H]3N=C(N)N)O[C@@H](C)[C@]2(O)C=O)O[C@@H](CO)[C@H](O)[C@H]1O` [STREPTOMYCIN] showed an MIC in assay [2] of 4 µg/mL (≈ 6.88 µM).

With `CCn1cc(C(=O)O)c(=O)c2cc(F)c(N3CCN(C(=O)CSc4nnc(CN5CCN(c6ccccc6OC)CC5)n4-c4ccccc4)CC3)cc21`, the inhibition in assay [3] came out at 86.2%. For the same compound, the concentration for half-maximal inhibition (IC50) on Urease was 27.7 µM.

In the case of `NC(N)=S` [THIOUREA], on Urease, the 50% inhibitory concentration (IC50) was 678 µM.

Turning to `CC1(C)S[C@@H]2[C@H](NC(=O)[C@H](N)c3ccccc3)C(=O)N2[C@H]1C(=O)O` [AMPICILLIN], the MIC with Enterococcus faecalis is 10 µg/mL (≈ 28.6 µM); against Staphylococcus aureus, 35 µg/mL (≈ 100 µM); in assay [1] it was 18 µg/mL (≈ 51.5 µM); against Bacillus cereus, 15 µg/mL (≈ 42.9 µM); against Pseudomonas aeruginosa, above 128 µg/mL.

As to `COc1ccc(/C=N\NC(=O)CN2CCN(c3ccccc3OC)CC2)cc1O`, the MIC with Saccharomyces cerevisiae is 31.3 µg/mL (≈ 78.6 µM); in the assay on Enterococcus faecalis it was 15.6 µg/mL (≈ 39.2 µM); against Staphylococcus aureus, 31.3 µg/mL (≈ 78.6 µM); against Candida albicans, 62.5 µg/mL (≈ 157 µM); in [1] it was 31.3 µg/mL (≈ 78.6 µM); in the assay on Bacillus cereus, 31.3 µg/mL (≈ 78.6 µM). The MIC (in assay [2]; against Pseudomonas aeruginosa) was 31.3 µg/mL (≈ 78.6 µM) in each case.

For `CCn1cc(C(=O)O)c(=O)c2cc(F)c(N3CCN(c4ccc(/N=C5\SC(=O)CN5Cc5ccccc5)cc4F)CC3)cc21`, the MIC was 250 µg/mL (≈ 405 µM) with Saccharomyces cerevisiae; 125 µg/mL (≈ 202 µM) in the assay with Enterococcus faecalis; 125 µg/mL (≈ 202 µM) against Staphylococcus aureus; 250 µg/mL (≈ 405 µM) with Candida albicans; 62.5 µg/mL (≈ 101 µM) in assay [1]; 125 µg/mL (≈ 202 µM) in the assay with Bacillus cereus. This compound showed an MIC in [2] of 62.5 µg/mL (≈ 101 µM). The MIC result in the assay on Pseudomonas aeruginosa was “inactive”.

Regarding `CCNC(=S)Nc1ccc(N2CCN(c3cc4c(cc3F)c(=O)c(C(=O)O)cn4CC)CC2)c(F)c1`, the minimum inhibitory concentration (MIC) against Saccharomyces cerevisiae and against Candida albicans was 250 µg/mL (≈ 485 µM) each time. For the same compound, the MIC entry (in the assay with Enterococcus faecalis; in the assay with Staphylococcus aureus; in assay [1]; in the assay with Bacillus cereus; in assay [2]; in the assay on Pseudomonas aeruginosa) was “inactive” throughout.

Consider `CCn1cc(-c2ccc(Cl)cc2)s/c1=N\c1ccc(N2CCN(c3cc4c(cc3F)c(=O)c(C(=O)O)cn4CC)CC2)c(F)c1`, for which the MIC entry (in the assay on Saccharomyces cerevisiae; with Enterococcus faecalis; in the assay with Staphylococcus aureus; with Candida albicans; in assay [1]; in assay [2]) was “inactive” in each case. For the same compound, the MIC entry in the assay with Pseudomonas aeruginosa is “inactive”. In the assay with Bacillus cereus, this compound gave an MIC of 1000 µg/mL (≈ 1540 µM).

For the compound `CCn1cc(C(=O)O)c(=O)c2cc(F)c(N3CCN(c4ccc(NC(=S)NCCCN5CCOCC5)cc4F)CC3)cc21`, the MIC result (in the assay on Saccharomyces cerevisiae; with Candida albicans; in assay [2]) was “inactive” in each case. The MIC against Enterococcus faecalis was determined as 31.2 µg/mL (≈ 50.8 µM); in the assay with Staphylococcus aureus, 15.6 µg/mL (≈ 25.4 µM); in assay [1] it was 62.5 µg/mL (≈ 102 µM); against Bacillus cereus it was 125 µg/mL (≈ 203 µM); with Pseudomonas aeruginosa, 500 µg/mL (≈ 813 µM).

For the compound `CCn1cc(C(=O)O)c(=O)c2cc(F)c(N3CCN(c4ccc(NC(=S)NCc5ccccc5)cc4F)CC3)cc21`, the MIC entry in the assay on Saccharomyces cerevisiae and with Candida albicans was “inactive” each time. Moreover, the MIC against Enterococcus faecalis was below 1.9 µg/mL; in the assay with Staphylococcus aureus, below 1.9 µg/mL; in assay [1] it was below 1.9 µg/mL; against Bacillus cereus, below 1.9 µg/mL; in [2], 0.97 µg/mL (≈ 1.68 µM); in the assay with Pseudomonas aeruginosa, 31.5 µg/mL (≈ 54.5 µM).

Take `OC(Cn1cncn1)(Cn1cncn1)c1ccc(F)cc1F` [FLUCONAZOLE]: the minimal inhibitory concentration (MIC) in the assay on Saccharomyces cerevisiae and with Candida albicans was below 8 µg/mL in each case.

In the case of `CCn1cc(C(=O)O)c(=O)c2cc(F)c(N3CCN(c4ccc([N+](=O)[O-])cc4F)CC3)cc21`, the MIC entry (with Saccharomyces cerevisiae; in the assay with Enterococcus faecalis; with Staphylococcus aureus; in the assay with Candida albicans; in the assay with Bacillus cereus; in [2]) was “inactive” throughout. Moreover, the MIC entry in the assay on Pseudomonas aeruginosa is “inactive”. In [1], this compound came in with a minimal inhibitory concentration (MIC) of 31.5 µg/mL (≈ 68.7 µM).
